SMILES strings stand for the structures.

Conditions in all cases: stereoisomer not certain
The target of one assay is T1, UniProt Q8VF43.
T1 sequence (whole entry): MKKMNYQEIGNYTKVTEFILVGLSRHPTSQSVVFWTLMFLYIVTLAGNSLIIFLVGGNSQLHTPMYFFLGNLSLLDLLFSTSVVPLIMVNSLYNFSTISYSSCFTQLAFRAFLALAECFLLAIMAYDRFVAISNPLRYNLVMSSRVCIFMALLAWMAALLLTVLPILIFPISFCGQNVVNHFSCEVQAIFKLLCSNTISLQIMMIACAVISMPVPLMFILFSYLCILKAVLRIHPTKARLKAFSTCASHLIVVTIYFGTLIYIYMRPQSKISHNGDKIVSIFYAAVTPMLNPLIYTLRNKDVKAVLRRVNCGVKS
In a few lines:
(§1)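 Assay methods differ from source to source, frequently being transient luciferase assays in mammalian cell lines. For each receptor–molecule pair, the label responsive (active) applies when the original authors judged the measured signal statistically different from baseline, and non-responsive (inactive) applies otherwise.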

In the next assay the target is T2, UniProt Q8VF52.
T2 sequence (whole entry): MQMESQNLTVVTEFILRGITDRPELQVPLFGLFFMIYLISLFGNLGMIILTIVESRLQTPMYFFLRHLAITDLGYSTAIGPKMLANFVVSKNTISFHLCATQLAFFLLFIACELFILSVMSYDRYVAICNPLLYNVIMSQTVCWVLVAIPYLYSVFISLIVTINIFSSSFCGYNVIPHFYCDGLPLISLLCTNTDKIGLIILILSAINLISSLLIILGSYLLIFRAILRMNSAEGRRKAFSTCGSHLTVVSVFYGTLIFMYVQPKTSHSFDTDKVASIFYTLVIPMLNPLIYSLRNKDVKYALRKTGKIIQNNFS
In a few lines: as §1

A further assay concerns the target T3, UniProt Q8VFM8.
T3 sequence (whole entry): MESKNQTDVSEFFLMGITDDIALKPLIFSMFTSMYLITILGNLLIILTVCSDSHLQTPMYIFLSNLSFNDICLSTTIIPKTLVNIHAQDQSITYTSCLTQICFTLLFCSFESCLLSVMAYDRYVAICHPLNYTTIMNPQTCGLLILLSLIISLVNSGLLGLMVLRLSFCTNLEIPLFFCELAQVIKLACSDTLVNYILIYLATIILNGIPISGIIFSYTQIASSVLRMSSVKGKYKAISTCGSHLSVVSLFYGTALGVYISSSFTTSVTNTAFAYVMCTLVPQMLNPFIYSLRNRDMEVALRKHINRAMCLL
In a few lines:
as §1

Another assay concerns the target UniProt Q8VF87. In outline:
as §1

Sequence of UniProt Q8VF87 (Q8VF87 as listed by the source): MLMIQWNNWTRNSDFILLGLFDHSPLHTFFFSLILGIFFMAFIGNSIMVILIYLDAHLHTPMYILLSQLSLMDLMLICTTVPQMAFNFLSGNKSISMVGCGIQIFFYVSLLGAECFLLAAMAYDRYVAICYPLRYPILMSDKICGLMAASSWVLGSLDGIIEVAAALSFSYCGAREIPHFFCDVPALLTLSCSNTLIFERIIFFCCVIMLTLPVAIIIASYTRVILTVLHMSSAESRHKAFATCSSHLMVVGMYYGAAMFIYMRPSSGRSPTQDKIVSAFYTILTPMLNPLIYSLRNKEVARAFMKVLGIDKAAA

Take `C1CCOCC1`: the “odorant receptor agonist call” value with UniProt Q8VF43, with UniProt Q8VF52 and in the assay with UniProt Q8VFM8 was “inactive” each time.
`CCC(S)C(C)CO` (stereo unspecified): the “odorant receptor agonist call” value with UniProt Q8VF87 is “inactive”.
In the case of `CCCCCOC(=O)CC`, the “odorant receptor agonist call” value in the assay with UniProt Q8VF43, in the assay with UniProt Q8VF52 and with UniProt Q8VFM8 was “inactive” throughout.
For `CCSCC`, the “odorant receptor agonist call” value in the assay with UniProt Q8VF43, with UniProt Q8VF52 and in the assay with UniProt Q8VFM8 was “inactive” each time.
Regarding `CC(=O)OCc1ccc2c(c1)OCO2`, the “odorant receptor agonist call” value with UniProt Q8VF43, with UniProt Q8VF52 and with UniProt Q8VFM8 was “inactive” throughout.
Turning to `CSSSC`, the “odorant receptor agonist call” value with UniProt Q8VF43, in the assay with UniProt Q8VF52 and with UniProt Q8VFM8 was “inactive” each time.
In the case of `CCOC(=O)CC(C)C`, the “odorant receptor agonist call” value with UniProt Q8VF43, in the assay with UniProt Q8VF52 and with UniProt Q8VFM8 was “inactive” each time.
On to `Cc1occc1SSc1ccoc1C`, for which the “odorant receptor agonist call” value with UniProt Q8VF43, with UniProt Q8VF52 and with UniProt Q8VFM8 was “inactive” each time.
For `CC(=O)C1(C)CC2=C(CCCC2(C)C)CC1C` (stereo unspecified), the “odorant receptor agonist call” value in the assay with UniProt Q8VF43, with UniProt Q8VF52 and with UniProt Q8VFM8 was “inactive” in each case.
For `C=CC(=C)CCC=C(C)C`, the “odorant receptor agonist call” value with UniProt Q8VF43, in the assay with UniProt Q8VF52 and with UniProt Q8VFM8 was “inactive” throughout.
With `CC1CC=CCCCCCCCCCC(=O)C1` (stereo unspecified), the “odorant receptor agonist call” value in the assay with UniProt Q8VF43, with UniProt Q8VF52 and in the assay with UniProt Q8VFM8 was “inactive” each time.
`CCCO`: the “odorant receptor agonist call” value with UniProt Q8VF43, in the assay with UniProt Q8VF52 and with UniProt Q8VFM8 was “inactive” each time.
In the case of `Cc1ccccc1OC(=O)C(C)C`, the “odorant receptor agonist call” value with UniProt Q8VF43, in the assay with UniProt Q8VF52 and in the assay with UniProt Q8VFM8 was “inactive” each time.
As to `CC(=O)OCCc1ccccc1`, the “odorant receptor agonist call” value with UniProt Q8VF43, with UniProt Q8VF52 and in the assay with UniProt Q8VFM8 was “inactive” throughout.
Turning to `O=C([O-])CCCCCCC(=O)[O-].[H+].[H+]`, the “odorant receptor agonist call” value with UniProt Q8VF43, with UniProt Q8VF52 and with UniProt Q8VFM8 was “inactive” in each case.
In the case of `CCCCCC(C=O)=Cc1ccccc1`, the “odorant receptor agonist call” value in the assay with UniProt Q8VF43 and with UniProt Q8VFM8 was “inactive” each time. The “odorant receptor agonist call” value with UniProt Q8VF52 was “active”.
